Screening data as filed in PubChem.
In the library only some 2.8% were active in any assay of this set; here they are far more common.
EP2 modulator – modulators of human EP2 prostaglandin E2 receptor | induction, % at 25 µM | EP2-expressing cells, cAMP HTRF FRET, PGE2 co-stimulation | P43116 | 0.83% of 260,000 active;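 active = compounds whose cAMP rise, as percent of the full-agonist control response, exceeds 60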;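 also: rat C6 glioma line stably carrying human EP2 under a CMV promoter; the protocol text gives 20 µM as final concentration; 100% = response of wells given 1 µM PGE2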
NPY Y1 blocker – blocks the human neuropeptide Y Y1 receptor. HEK293-CNG Y1 cells, membrane potential fluorescence; NPY at EC95, then isoproterenol. 1% of 200,000 active. AID 1040. P25929. inhibition, % at 3.6 µM;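 active = inhibition above the campaign mean inhibition of all tested compounds plus 3 SD, cut at about 20% in these data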;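 also: 0% = DMSO wells given NPY plus isoproterenol and 100% = isoproterenol alone without NPY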
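Material: Y1- and CNG-channel-expressing HEK293 cells / Probe or stimulus: NPY 25 nM then isoproterenol 1 µM plus Ro 20-1724 25 µM / Doses: 3.6 µM single dose, DMSO 0.4% / Schedule: compound incubation 1 h at room temperature, readout 45 min post-stimulation / Signal: membrane potential fluorescence / Benchmarks: isoproterenol-only wells as full block versus NPY-plus-isoproterenol wells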
NPY-Y2 PAM-ag – potentiates or activates human NPY-Y2 receptor; P49146; cells expressing NPY-Y2, potentiator/agonist read-out; activation, % at 3.6 µM; 0.45% of 220,000 active; AID 1359; in the data active = activation above about 27%;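 also: cells stimulated with NPY near EC25 plus isoproterenol at EC100; 0% = vehicle plus submaximal agonist and 100% = vehicle plus saturating agonist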
Target sequence (P49146 whole entry, looked up): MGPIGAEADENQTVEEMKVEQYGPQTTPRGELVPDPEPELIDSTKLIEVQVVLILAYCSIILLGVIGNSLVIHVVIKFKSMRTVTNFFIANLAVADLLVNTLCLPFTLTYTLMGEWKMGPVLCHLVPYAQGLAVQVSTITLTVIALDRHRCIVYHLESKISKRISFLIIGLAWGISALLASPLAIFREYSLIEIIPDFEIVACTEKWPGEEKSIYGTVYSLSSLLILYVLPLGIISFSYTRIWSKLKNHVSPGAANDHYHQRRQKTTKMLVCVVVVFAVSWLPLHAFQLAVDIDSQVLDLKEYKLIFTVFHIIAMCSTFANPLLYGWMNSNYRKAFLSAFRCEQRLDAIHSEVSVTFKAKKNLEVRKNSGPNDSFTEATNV
PGE2 EP2 inh – inhibitors of human EP2 prostaglandin E2 receptor; P43116; C6 glioma cells expressing human EP2, cAMP TR-FRET; cells stimulated with saturating PGE2; inhibition, % at 25 µM; 0.52% of 260,000 active; AID 1422;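 active = percent inhibition above 40 after rounding to a whole number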;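 also: rat C6 glioma host cells with rolipram phosphodiesterase inhibitor present; the protocol text gives 20 µM as final concentration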
NPY Y2 blocker – blocks the human neuropeptide Y Y2 receptor. inhibition, % at 2.7 µM. NPY-Y2 expressing cells, antagonist mode. 0.99% of 140,000 active. P49146; in the data active = inhibition above about 17%;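 also: 0% = vehicle with agonist challenge and 100% = reference antagonist with challenge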
NPY1 pot ag – potentiates or activates human NPY-Y1 receptor. P25929. NPY-Y1 expressing cells, potentiator/agonist activation. activation, % at 3.6 µM. 0.37% of 220,000 active. AID 1304; in the data active = activation above about 33%, passing the limit was not always enough;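 also: cells stimulated with NPY at EC10 then isoproterenol at EC100; 0% = low agonist plus stimulus and 100% = saturating agonist plus stimulus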
EP2 confirm – human EP2 receptor cAMP induction, negative in counter-screens. shares compounds with EP2 modulator. C6 glioma EP2 cells, cAMP HTRF induction; plus low (about EC15) PGE2 agonist. calls only at 20 µM (by protocol). 47% of 1,300 active;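 active = cAMP induction above 50% in the main assay while under 30% in all four parallel counter assays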;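 also: rat C6 glioma cells stably expressing human EP2 receptor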
* hit, by the source's call; i = inactive; x = no result given; + = active, no number; ! = not confirmed by another sample.

SMILES	EP2 modulator	NPY Y1 blocker	NPY-Y2 PAM-ag	PGE2 EP2 inh	NPY Y2 blocker	NPY1 pot ag	EP2 confirm
CCOc1nc(C)cc(C)c1S(=O)(=O)c1ccc(Cl)cc1	81*	5	-5	4	x	-7	+
NC(=O)CSc1nc2c(c(=O)n1-c1ccccc1)C1(CCCCC1)Cc1ccccc1-2	43	-6	-7	12	-2	-9	x
O=S(=O)(c1ccccc1)c1nc(-c2ccco2)oc1N1CCCCCC1	68*	3	0	15	8	-1	i
COc1ccc(CN(Cc2cc3cc(C)cc(C)c3[nH]c2=O)Cc2nnnn2C2CCCC2)cc1	46	x	x	11	x	x	x
Cc1ccccc1-c1ncc(CN(C)CCN2CCCCC2)cn1	2	x	x	7	x	x	x
COc1ccc(-n2c(CCc3ccccc3)nnc2SCC(=O)c2ccccc2)cc1	52	-1	-2	15	7	0	i
CCOC(=O)C1=CN(CC2CCCO2)C=C(C(=O)OCC)C1c1ccccc1C(F)(F)F (centres undefined)	74*	7	18	5	x	3	i
N#Cc1c(-c2ccco2)nc(SCC(=O)Nc2cccc(Cl)c2)[nH]c1=O	64*	5	8	21	7	0	i
O=C(C1CC(c2ccccc2O)=NO1)N1CCOCC1 (centres undefined)	-14	x	x	10	x	x	x
CCCC(c1nnnn1C1CCCC1)N(Cc1ccco1)Cc1cc2cccc(C)c2[nH]c1=O (centres undefined)	58	x	x	9	x	x	x
Cc1ccc(N(CC(=O)NCc2ccc(F)cc2)S(=O)(=O)c2cccs2)cc1	29	3	-4	10	2	2	x
CNc1nc2c(c(=O)[nH]c(=O)n2C)n1Cc1ccccc1Cl	-31	x	x	11	x	x	x
CCOC(=O)c1c(C)nc2ccccc2c1C	17	5	10	17	7	0	x
O=C(Nc1ccccc1N1CCCCC1)c1cccc([N+](=O)[O-])c1	51	3	-6	3	x	-18	+
CCn1c2ccccc2c2cc(Nc3cc(C)nc4ncnn34)ccc21	83*	14	1	8	2	5	+
CCOc1nc2cccc(C(=O)OC(C)OC(=O)OC3CCCCC3)c2n1Cc1ccc(-c2ccccc2-c2nn[nH]n2)cc1 (centres undefined)	59	x	x	10	x	x	i
O=C(O)CSc1nc(-c2ccc(F)cc2)cc(C(F)(F)F)n1	58	x	x	8	x	x	x
COc1ccc(CCNC(=O)CSc2nc(O)cc(=O)[nH]2)cc1OC	-30	x	-5	9	x	-21	x
CC1(C)Cc2ccccc2-c2nc3n(c(=O)c21)CCS3	74*	-3	3	10	x	9	+
CCN1/C(=C/c2ccc3cc(OC)ccc3[n+]2CC)Sc2cc(NC(C)=O)ccc21	-9	x	x	17	x	x	x
COC(=O)c1ccc(-c2ccco2)n1Cc1cccc(C)c1	77*	8	5	2	7	-26	+
Cc1ccc(C2CC2c2n[nH]c(=S)n2-c2ccc(Cl)cc2)cc1 (centres undefined)	53	0	-5	6	2	-5	i
O=C(c1ccc(O)cc1)c1ccc(C(=O)c2ccc(O)cc2)cc1	-45	3	-6	11	0	8	x
COc1ccc(C(CNS(=O)(=O)c2cn(C)nc2C)N2CCCC2)cc1 (centres undefined)	-32	x	x	3	x	x	x
CC1CCN(C(=O)Nc2cccc3ccccc23)CC1	-9	x	x	9	x	x	x
SMILES	EP2 modulator	NPY Y1 blocker	NPY-Y2 PAM-ag	PGE2 EP2 inh	NPY Y2 blocker	NPY1 pot ag	EP2 confirm
COC(=O)/C(=N/Nc1cccc(C)c1)N1CCCc2ccccc21	10	19	-3	21	6	-14	x
Cc1c(NC(=S)NC(=O)c2ccc(-c3ccc(Cl)cc3)o2)cccc1C(=O)O	99*	9	-4	9	x	-32	+
COCC(=O)Nc1sc2c(c1C(=O)OC)CCC(C)C2 (centres undefined)	70*!	3	0	8	3	7	i
COc1cnc(SCc2c(Cl)cccc2Cl)nc1Cl	74*	0	-34	6	5	-47	+
CSc1nnc(CSCc2ccc(Cl)cc2Cl)n1-c1ccccc1	61*	11	-23	5	9	-13	+
O=C(O)c1cc([N+](=O)[O-])ccc1Nc1ccccc1	-6	4	-3	12	0	-17	x
O=C(/C(=C/O)N=Nc1ccccc1)c1ccncc1	-10	0	-11	9	7	-18	x
COc1cccc(OC)c1OCCCCN1CCCC1	20	2	-7	19	6	-12	x
Cc1cccc(C(=O)Nc2nc3ccccc3s2)c1	-12	x	x	9	x	x	x
COCCn1c(-c2ccc(Br)cc2)csc1=Nc1cccnc1	10	0	17	6	x	2	x
Cn1c(N2CCCC(C(=O)NCCc3ccc(F)cc3)C2)nc2ccccc21 (centres undefined)	-61	x	x	4	x	x	x
Cc1cnn(-c2nc(-c3ccccc3)cc(-c3ccccc3)n2)c1	67*	11	-20	5	x	-27	+
CCOC(=O)c1c(NC(=O)C2CC2)sc(C)c1CC	36	1	0	5	6	15	x
CN1CCC(=C2c3ccccc3C(O)c3ccccc32)CC1 (centres undefined)	7	x	-15	4	x	16	x
CC1=CC2C(C(C)C)CCC(C)(O)C2CC1 (centres undefined)	65*	x	x	6	x	x	+
CCCOP(=O)(OCCC)c1nc(-c2ccccc2)oc1NCc1ccccc1	94*	13	-2	15	9	-24	+
COC(=O)c1c(NC(=S)NN2CCOCC2)sc2c1CCCC2	46	3	1	4	x	4	i
CCOc1ccc(-c2nn3c(-c4ccccc4)nnc3s2)cc1	65*	3	10	11	3	6	+
CCC(C)(C)NC(=O)CN(Cc1ccco1)C(=O)C(=O)Nc1ccc2c(c1)OCCO2	-11	x	x	8	x	x	x
Cc1cc(C=C(C#N)C#N)c(C)n1-c1ccccc1	5	5	-17	14	6	-15	x
Cc1nn(-c2ccccc2)c2[nH]c(=O)c(CNc3ccc(F)c(Cl)c3)cc12	-22	x	x	20	x	x	x
Cc1ccc(S(=O)(=O)N2CCCC2)cc1[N+](=O)[O-]	3	0	7	8	1	15	x
CCc1nc(N2CCC(C)CC2)c2oc3ccccc3c2n1	70*	18	-46	5	16	-45	i
Cc1ccc2[nH]c(=O)c(C(c3nnnn3C3CCCC3)N3CCOCC3)cc2c1 (centres undefined)	-37	x	x	13	x	x	x
COC(=O)c1ccc(Oc2cc(C)nc(NCc3ccccc3)n2)cc1	70*	-1	16	11	5	21	+
COc1c(Cl)cc(Cl)cc1C(=O)n1nc(C)cc1C	74*	0	5	8	2	-5	i
CCOC(=O)C1=C(N)N2C(=O)C(C)SC2=C(C(=O)OC)C1c1ccccc1OC (centres undefined)	88*	3	8	7	3	10	+
